The source of these data is PMC3270411 (Chemistry & biology, 2012).

The test system of assay [1] is panel of 442 distinct kinases. The assay can be described thus: KINOMEscan kinase-binding panel.
The target in a further assay is DNAPK (Homo sapiens, UniProt P78527). The assay can be described thus: KiNativ cellular kinase profiling. Type of assay: cell-based. As to conditions: A375 cells, 1 μM, 3 hours, labeling site ATP.
The target of a further assay is PIK3C3 (Homo sapiens, UniProt Q8NEB9). Kind of assay: KiNativ cellular kinase profiling. Type of assay: cell-based. As to conditions: A375 cells, 1 μM, 3 hours, PIK3C3, labeling site ATP.
In the next assay the target is T1, PIP4K2C (Homo sapiens, UniProt Q8TBX8).
T1 sequence (Q8TBX8 1-421): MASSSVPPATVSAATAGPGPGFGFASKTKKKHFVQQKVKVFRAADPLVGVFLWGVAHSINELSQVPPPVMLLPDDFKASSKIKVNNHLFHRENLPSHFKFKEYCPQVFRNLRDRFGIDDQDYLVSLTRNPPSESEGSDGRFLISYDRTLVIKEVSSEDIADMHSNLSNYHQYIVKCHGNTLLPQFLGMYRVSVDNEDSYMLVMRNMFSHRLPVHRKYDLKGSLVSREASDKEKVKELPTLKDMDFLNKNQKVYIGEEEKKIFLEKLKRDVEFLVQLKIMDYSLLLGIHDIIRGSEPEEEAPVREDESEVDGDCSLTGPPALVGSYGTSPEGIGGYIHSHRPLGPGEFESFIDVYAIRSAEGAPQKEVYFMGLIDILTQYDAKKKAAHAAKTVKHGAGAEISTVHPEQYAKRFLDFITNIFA
The assay can be described thus: KiNativ cellular kinase profiling. Format: cell-based. As to conditions: A375 cells, 1 μM, 3 hours, labeling site ATP.

In the next assay the target is MARK3 (Homo sapiens, UniProt P27448). Kind of assay: KiNativ cellular kinase profiling. Type of assay: cell-based. As to conditions: for Percent inhibition of kinase labeling by ATP-biotin: A375 cells, 1 μM, 3 hours, MARK3, labeling site Lys1; for inhibition at 1 µM: A-375, read-out: Percent inhibition of kinase labeling by ATP-biotin.
The target of the next assay is p38a (Homo sapiens, UniProt Q16539). Kind of assay: KiNativ cellular kinase profiling. Format: cell-based. As to conditions: A375 cells, 1 μM, 3 hours.
The next assay deals with KIT(V559D,T670I) (Homo sapiens, UniProt P10721, T670I/V559D). Kind of assay: KinomeScan dissociation constant. Type of assay: binding.
A further assay addresses KIT(V559D) (Homo sapiens, UniProt P10721, V559D). Kind of assay: KinomeScan dissociation constant. Format: binding.
For another assay, the target named is MET(M250T) (Homo sapiens, UniProt P08581, M1250T). The assay can be described thus: enzymatic kinase assay on potential off-target. Type of assay: biochemical.
A further assay deals with JNK. Kind of assay: pulse-chase ATP-biotin binding kinetics assay in A375 cells. Type of assay: cell-based. As to conditions: same pulse-chase protocol. The essentials:
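A375 cells treated with 1 μM test compound for 1–5 h, then washed three times in PBS. Lysed in NP-40/CHAPS buffer for 30 min at 4°C, cleared, and gel-filtered into HEPES kinase buffer (about 5–15 mg/ml protein). Lysate labelled with 5 μM ATP-biotin probe for 1 h, reduced with DTT, alkylated with iodoacetamide, and pulled down on streptavidin for 2 h. Read-out: SDS-PAGE and JNK immunoblot.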

Assay [2] deals with c-Jun phosphorylation in HeLa and A375 cells. The assay can be described thus: cellular c-Jun phosphorylation, statements for both assay formats. Format: cell-based. As to conditions: relative to JNK-IN-5.
Assay [3] relates to potential additional kinase targets. The assay can be described thus: follow-up biochemical and binding assays on potent binding targets. As to conditions: enzymatic assay or dissociation constant follow-up.
The target in another assay is KIT(L576P) (Homo sapiens, UniProt P10721, L576P). Kind of assay: KinomeScan dissociation constant. Format: binding.
For another assay, the target named is JNK3 (Homo sapiens, UniProt P53779). The assay can be described thus: intact protein mass spectrometry of inhibitor-labeled JNK3. As to conditions: incubation with JNK3, electrospray mass spectrometry. Type of assay: binding.
For the next assay, the target named is NUAK1 (Homo sapiens, UniProt O60285). The assay can be described thus: follow-up IC50 determination after enzymatic panel. Type of assay: biochemical.
Another assay concerns the target ERK8 (Homo sapiens, UniProt Q8TD08). Kind of assay: follow-up IC50 determination after enzymatic panel. Type of assay: biochemical.
The target in assay [4] is T2, IRAK1 (Homo sapiens, UniProt P51617). The assay can be described thus: enzymatic kinase assay on potential off-target. Format: biochemical. As to conditions: IC50 (nM) (enzymatic) IRAK1.
The target in assay [5] is T2, IRAK1. Kind of assay: follow-up IC50 determination after enzymatic panel. Format: biochemical.

Bounds are passed on as bounds.

Sequence of KIT(V559D) (P10721 26-976 V559D): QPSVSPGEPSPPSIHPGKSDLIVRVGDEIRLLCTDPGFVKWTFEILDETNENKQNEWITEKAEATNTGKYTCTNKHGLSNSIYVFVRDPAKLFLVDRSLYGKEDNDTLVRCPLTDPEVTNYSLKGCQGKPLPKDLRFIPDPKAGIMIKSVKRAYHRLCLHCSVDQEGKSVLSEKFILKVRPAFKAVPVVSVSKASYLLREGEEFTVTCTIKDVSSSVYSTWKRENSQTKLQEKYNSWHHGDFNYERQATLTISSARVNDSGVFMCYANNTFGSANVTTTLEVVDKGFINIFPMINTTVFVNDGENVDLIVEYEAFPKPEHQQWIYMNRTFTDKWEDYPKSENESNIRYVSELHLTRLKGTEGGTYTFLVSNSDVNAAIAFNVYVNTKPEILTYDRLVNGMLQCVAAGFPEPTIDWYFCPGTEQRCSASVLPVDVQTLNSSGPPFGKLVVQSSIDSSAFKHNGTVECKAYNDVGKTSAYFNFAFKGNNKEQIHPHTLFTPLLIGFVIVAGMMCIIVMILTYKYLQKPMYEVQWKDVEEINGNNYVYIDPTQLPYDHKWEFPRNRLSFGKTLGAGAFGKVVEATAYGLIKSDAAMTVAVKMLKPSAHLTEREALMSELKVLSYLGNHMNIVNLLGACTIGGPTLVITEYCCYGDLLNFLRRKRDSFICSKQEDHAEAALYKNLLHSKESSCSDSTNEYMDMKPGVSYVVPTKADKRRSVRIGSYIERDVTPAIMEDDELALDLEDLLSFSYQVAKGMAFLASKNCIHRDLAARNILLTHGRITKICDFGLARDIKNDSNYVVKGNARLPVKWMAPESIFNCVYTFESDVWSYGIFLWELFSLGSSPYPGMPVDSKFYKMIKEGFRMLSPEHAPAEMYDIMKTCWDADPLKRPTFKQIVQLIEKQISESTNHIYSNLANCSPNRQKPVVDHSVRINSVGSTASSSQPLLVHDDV
Sequence of p38a (Q16539 whole entry): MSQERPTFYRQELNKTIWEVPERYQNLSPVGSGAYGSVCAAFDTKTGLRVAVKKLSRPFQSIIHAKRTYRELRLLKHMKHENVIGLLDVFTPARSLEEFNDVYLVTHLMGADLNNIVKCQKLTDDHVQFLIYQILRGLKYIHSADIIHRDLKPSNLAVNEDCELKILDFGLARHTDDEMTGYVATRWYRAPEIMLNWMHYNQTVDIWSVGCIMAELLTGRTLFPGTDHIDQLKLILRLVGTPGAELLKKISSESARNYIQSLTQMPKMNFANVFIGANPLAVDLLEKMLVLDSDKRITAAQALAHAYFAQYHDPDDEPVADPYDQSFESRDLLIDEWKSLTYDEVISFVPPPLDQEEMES
Sequence of MARK3 (P27448 whole entry): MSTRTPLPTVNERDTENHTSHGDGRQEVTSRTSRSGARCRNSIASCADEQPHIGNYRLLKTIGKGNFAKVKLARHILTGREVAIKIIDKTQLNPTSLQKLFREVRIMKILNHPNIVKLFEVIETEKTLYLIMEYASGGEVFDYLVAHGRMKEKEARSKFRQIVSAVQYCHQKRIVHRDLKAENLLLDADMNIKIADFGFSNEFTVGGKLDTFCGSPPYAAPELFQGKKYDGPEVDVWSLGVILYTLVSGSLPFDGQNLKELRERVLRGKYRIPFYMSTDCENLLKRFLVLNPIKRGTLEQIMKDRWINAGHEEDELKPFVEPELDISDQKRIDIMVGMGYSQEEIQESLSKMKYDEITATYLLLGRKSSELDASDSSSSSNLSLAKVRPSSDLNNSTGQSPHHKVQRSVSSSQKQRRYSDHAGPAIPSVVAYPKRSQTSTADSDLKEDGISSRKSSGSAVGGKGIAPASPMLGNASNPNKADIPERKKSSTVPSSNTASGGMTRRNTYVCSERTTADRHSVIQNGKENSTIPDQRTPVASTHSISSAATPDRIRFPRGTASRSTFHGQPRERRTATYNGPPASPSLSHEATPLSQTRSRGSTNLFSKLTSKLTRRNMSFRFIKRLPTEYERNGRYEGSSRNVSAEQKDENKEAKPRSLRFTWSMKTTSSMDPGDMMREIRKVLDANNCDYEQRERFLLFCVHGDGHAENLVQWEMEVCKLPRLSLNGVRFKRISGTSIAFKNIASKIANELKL
Sequence of PIK3C3 (Q8NEB9 whole entry): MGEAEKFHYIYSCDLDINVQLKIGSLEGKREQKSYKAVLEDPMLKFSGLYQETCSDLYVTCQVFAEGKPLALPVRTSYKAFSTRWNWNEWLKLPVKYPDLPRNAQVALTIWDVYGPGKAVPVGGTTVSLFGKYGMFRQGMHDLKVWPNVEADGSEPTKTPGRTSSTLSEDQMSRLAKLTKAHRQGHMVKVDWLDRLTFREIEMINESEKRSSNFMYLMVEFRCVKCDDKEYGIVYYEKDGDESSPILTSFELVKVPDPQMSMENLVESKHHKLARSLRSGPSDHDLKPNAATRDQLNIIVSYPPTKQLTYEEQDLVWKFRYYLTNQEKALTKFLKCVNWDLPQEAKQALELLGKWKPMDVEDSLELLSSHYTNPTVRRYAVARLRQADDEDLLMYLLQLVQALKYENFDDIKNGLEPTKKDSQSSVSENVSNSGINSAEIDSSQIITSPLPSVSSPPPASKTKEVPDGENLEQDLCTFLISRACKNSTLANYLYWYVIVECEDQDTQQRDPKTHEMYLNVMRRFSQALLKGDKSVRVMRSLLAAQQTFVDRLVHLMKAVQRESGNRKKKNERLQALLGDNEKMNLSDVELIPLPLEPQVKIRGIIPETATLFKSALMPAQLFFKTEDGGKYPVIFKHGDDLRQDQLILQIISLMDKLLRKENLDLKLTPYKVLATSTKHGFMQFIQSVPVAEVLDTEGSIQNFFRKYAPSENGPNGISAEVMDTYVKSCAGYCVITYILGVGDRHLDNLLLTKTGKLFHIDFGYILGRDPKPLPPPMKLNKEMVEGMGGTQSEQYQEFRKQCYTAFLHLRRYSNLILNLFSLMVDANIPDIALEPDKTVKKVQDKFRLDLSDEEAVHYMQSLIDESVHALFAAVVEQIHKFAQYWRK
T2 sequence (P51617 whole entry, species assumed): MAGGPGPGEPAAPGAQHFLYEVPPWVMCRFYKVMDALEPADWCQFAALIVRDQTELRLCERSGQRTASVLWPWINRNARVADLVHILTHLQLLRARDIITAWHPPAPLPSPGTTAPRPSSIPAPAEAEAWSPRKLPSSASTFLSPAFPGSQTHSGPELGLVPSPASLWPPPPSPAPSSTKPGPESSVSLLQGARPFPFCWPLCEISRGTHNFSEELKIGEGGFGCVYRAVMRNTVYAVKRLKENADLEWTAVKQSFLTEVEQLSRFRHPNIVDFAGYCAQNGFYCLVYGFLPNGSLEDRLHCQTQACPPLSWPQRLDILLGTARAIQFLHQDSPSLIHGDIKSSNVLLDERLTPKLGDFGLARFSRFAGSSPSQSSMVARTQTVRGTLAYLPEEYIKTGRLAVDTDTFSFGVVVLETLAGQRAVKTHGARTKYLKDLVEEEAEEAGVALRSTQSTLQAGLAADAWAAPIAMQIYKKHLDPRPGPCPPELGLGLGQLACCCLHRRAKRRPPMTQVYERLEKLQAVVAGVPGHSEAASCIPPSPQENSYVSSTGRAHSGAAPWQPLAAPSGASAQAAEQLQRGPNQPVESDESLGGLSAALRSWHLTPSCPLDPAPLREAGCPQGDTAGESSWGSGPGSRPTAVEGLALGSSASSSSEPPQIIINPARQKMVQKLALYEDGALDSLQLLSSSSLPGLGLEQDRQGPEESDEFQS
Sequence of ERK8 (Q8TD08 whole entry): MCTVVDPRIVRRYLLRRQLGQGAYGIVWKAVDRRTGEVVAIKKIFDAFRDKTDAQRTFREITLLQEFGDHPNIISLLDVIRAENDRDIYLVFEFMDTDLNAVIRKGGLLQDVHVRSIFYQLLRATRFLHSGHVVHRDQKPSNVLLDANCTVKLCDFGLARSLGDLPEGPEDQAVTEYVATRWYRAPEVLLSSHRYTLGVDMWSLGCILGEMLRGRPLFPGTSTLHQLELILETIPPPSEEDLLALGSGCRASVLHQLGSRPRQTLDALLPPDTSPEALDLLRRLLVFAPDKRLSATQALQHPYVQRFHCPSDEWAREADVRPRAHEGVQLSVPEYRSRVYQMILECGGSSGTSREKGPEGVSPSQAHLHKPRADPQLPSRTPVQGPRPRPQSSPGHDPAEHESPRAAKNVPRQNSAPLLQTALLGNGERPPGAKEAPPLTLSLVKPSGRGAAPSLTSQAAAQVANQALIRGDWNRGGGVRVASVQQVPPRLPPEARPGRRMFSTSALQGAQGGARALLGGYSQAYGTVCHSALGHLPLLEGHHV
Sequence of NUAK1 (O60285 whole entry): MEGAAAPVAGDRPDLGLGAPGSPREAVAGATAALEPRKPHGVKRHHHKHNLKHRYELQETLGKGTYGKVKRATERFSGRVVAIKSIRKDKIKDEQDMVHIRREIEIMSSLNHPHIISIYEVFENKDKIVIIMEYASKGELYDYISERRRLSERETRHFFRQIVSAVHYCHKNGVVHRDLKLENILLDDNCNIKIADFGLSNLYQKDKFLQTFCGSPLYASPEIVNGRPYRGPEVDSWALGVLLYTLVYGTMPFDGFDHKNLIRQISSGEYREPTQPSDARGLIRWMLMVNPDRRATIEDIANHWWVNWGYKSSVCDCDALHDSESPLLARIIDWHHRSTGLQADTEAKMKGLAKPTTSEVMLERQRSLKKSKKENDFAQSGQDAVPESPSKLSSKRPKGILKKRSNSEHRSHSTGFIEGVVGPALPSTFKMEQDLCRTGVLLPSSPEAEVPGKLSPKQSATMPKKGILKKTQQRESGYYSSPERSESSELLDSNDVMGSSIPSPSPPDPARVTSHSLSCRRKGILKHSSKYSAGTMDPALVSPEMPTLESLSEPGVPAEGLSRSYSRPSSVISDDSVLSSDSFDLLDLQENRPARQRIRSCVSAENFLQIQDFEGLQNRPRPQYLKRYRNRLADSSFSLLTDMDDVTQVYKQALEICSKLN
Sequence of KIT(V559D,T670I) (P10721 26-976 V559D/T670I): as the sequence (P10721 26-976 V559D) above, with T645I counted along it
Sequence of KIT(L576P) (P10721 26-976 L576P): as the sequence (P10721 26-976 V559D) above, with D534V, L551P counted along it

Regarding `CN(C)C/C=C/C(=O)Nc1cccc(C(=O)Nc2ccc(Nc3nccc(/C(C#N)=C4\Nc5ccccc5S4)n3)cc2)c1` [JNK-IN-12], the “S (10) score (ratio number of kinases inhibited more than 90 percent)” value in [1] (screening concentration 1 μM) worked out at 0.025. Also, the “Percent inhibition of kinase labeling by ATP-biotin” value (shortened to “Percent inhibition”) is given as −65.4% at DNAPK (first of two table lines); −80.7% at DNAPK (second of two table lines); 7.5% at PIK3C3 (first of two table lines); −0.5% at PIK3C3 (second of two table lines); 43.9% at PIP4K2C (first of two table lines); 42.6% at PIP4K2C (second of two table lines). Also, the entries for the “Percent inhibition” value on MARK3, at p38a (labeling site Lys2) and at p38a (labeling site Other) were −67.9%, −28% and −13.8%, respectively.
With `Cc1cc(NC(=O)c2cccc(NC(=O)/C=C/CN(C)C)c2)ccc1Nc1nccc(-c2cccnc2)n1` [JNK-IN-8], the figures for the Kd on KIT(V559D,T670I) and at KIT(V559D) were 0.056 µM and 0.092 µM, respectively. In addition, the IC50 against MET(M250T) was over 10 µM. The inhibition at 1 µM on MARK3 was -12%.
For `CCC(=O)Nc1cccc(C(=O)Nc2ccc(Nc3nccc(-c4cccnc4)n3)cc2)c1` [JNK-IN-6], the “Percent inhibition” value at DNAPK (first of two table lines) was 51.1%; on DNAPK (second of two table lines) it was 31.7%; on PIK3C3 (first of two table lines), 26.5%; on PIK3C3 (second of two table lines), 3.1%; on PIP4K2C (first of two table lines) it was −4.7%; on PIP4K2C (second of two table lines), 35.7%. Moreover, the figures for the “Percent inhibition” value on MARK3, on p38a (labeling site Lys2) and on p38a (labeling site Other) were −7.3%, 32.6% and 12.4%, respectively. Moreover, the “protection of JNK from labeling by ATP-biotin” value with JNK was “incapable of protecting JNK from labeling by ATP-biotin”. Besides, in [2], the “fold loss in potency / fold higher IC50 for cellular JNK inhibition” value is recorded as 50 fold.
`CN(C)C/C=C/C(=O)Nc1cccc(C(=O)Nc2ccc(Nc3nccc(-c4c(-c5ccccc5)nn5ccccc45)n3)cc2)c1` [JNK-IN-11] had a Kd on KIT(V559D) of 0.0082 µM. The inhibition at 1 µM at MARK3 was -27.8%.
For `CN(C)C/C=C/C(=O)Nc1cccc(C(=O)Nc2ccc(Nc3nccc(-c4cccnc4)n3)cc2)c1` [JNK-IN-7], the “number of kinases with binding inhibition of 95% or more” value in assay [1] (1.0 μM) is listed as “approximately 14 kinases”. For the same compound, the “number of additional kinases with Kd or IC50 of 100 nM or less” value in [3] is “eight”. Further, the Kd at KIT(L576P) is 0.04 µM; on KIT(V559D) it was 0.048 µM. Further, the “covalent modification of JNK3 (mass spectrometry)” value on JNK3 was “addition of a single molecule of inhibitor to the protein and labeling of Cys154”. Moreover, the inhibition at 1 µM at MARK3 was -13.5%. In addition, the IC50 against NUAK1 is under 0.2 µM; against ERK8, under 0.2 µM; on IRAK1 [4] it was about 10 nM; on IRAK1 [5], under 0.2 µM.

For orientation: Kd means the free concentration of one partner at which half of the binding sites on the other are occupied at equilibrium, for simple one-to-one binding. Read a high Kd as weaker binding. The term IC50 denotes the point on the concentration scale where inhibition reaches its midpoint. By inhibition is commonly meant the drop in the measured response relative to a control, in per cent.
